Results as given in publication PMC10975593 (ACS Omega, 2024).

Tests used:
KM12 = experiment: NCI 60-cell line screen; assay type: cell-based, human
SNB-75 = experiment: NCI 60-cell line screen; assay type: cell-based, human
How it was run: (§1)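 Test compounds were submitted to the National Cancer Institute and run under NCI's standard 60-cell-line protocols. Read-outs were taken from percent-growth versus log-concentration curves.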

A498 = experiment: NCI 60-cell line screen; assay type: cell-based, human
MDA-MB-435 = experiment: NCI 60-cell line screen; assay type: cell-based, human
NCI/ADR-RES = experiment: NCI 60-cell line screen; assay type: cell-based, human
M14 = experiment: NCI 60-cell line screen; assay type: cell-based, human
HOP-62 = experiment: NCI 60-cell line screen; assay type: cell-based, human
SF-295 = experiment: NCI 60-cell line screen; assay type: cell-based, human
How it was run: as §1

MALME-3M = experiment: NCI 60-cell line screen; assay type: cell-based, human
EKVX = experiment: NCI 60-cell line screen; assay type: cell-based, human
NCI-H226 = experiment: NCI 60-cell line screen; assay type: cell-based, human
BT-549 = experiment: NCI 60-cell line screen; assay type: cell-based, human
MDA-MB-231/ATCC = experiment: NCI 60-cell line screen; assay type: cell-based, human
OVCAR-4 = experiment: NCI 60-cell line screen; assay type: cell-based, human
NCI-H23 = experiment: NCI 60-cell line screen; assay type: cell-based, human
OVCAR-3 = experiment: NCI 60-cell line screen; assay type: cell-based, human
CCRF-CEM = experiment: NCI 60-cell line screen; assay type: cell-based, human
Fibro cell line = experiment: % inhibition on normal cell line; assay type: cell-based
K-562 = experiment: NCI 60-cell line screen; assay type: cell-based, human
SN12C = experiment: NCI 60-cell line screen; assay type: cell-based, human
How it was run: as §1

SK-MEL-28 = experiment: NCI 60-cell line screen; assay type: cell-based, human
How it was run: as §1

ACHN = experiment: NCI 60-cell line screen; assay type: cell-based, human
HOP-92 = experiment: NCI 60-cell line screen; assay type: cell-based, human
SF-539 = experiment: NCI 60-cell line screen; assay type: cell-based, human
How it was run: as §1

SNB-19 = experiment: NCI 60-cell line screen; assay type: cell-based, human
How it was run: as §1

UACC-62 = experiment: NCI 60-cell line screen; assay type: cell-based, human
How it was run: as §1

HCT-116 = experiment: NCI 60-cell line screen; assay type: cell-based, human

O=C(CN1CCN(CC(=O)Nc2nc3ccccc3s2)CC1)Nc1ccc([N+](=O)[O-])cc1 [OMS14, N-(benzo[d]thiazol-2-yl)-2-(4-(2-((4-nitrophenyl)amino)-2-oxoethyl)piperazin-1-yl)acetamide]
GI50 (KM12; Homo sapiens, KM12): 2.9 µM | IC50 (KM12; Homo sapiens, KM12): 4.5 µM | CC50 (KM12; Homo sapiens, KM12, read-out: LC50): 74.1 µM | TGI (KM12; KM12, colon cancer): 13.5 µM | GI50 (SNB-75; Homo sapiens, SNB-75): 2 µM | IC50 (SNB-75; Homo sapiens, SNB-75): 6.6 µM | CC50 (SNB-75; Homo sapiens, SNB-75, read-out: LC50): 24 µM | TGI (SNB-75; SNB-75, CNS cancer): 6.0 µM | TGI (A498; A498, renal cancer): 3.7 µM | GI50 (A498; Homo sapiens, A498): 1.7 µM | IC50 (A498; Homo sapiens, A498): 3.8 µM | CC50 (A498; Homo sapiens, A498, read-out: LC50): 7.9 µM | GI50 (MDA-MB-435; Homo sapiens, MDA-MB-435): 1.8 µM | IC50 (MDA-MB-435; Homo sapiens, MDA-MB-435): 3 µM | CC50 (MDA-MB-435; Homo sapiens, MDA-MB-435, read-out: LC50): 15.1 µM | TGI (MDA-MB-435; MDA-MB-435, melanoma): 4.6 µM | GI50 (NCI/ADR-RES; Homo sapiens): 1.3 µM | IC50 (NCI/ADR-RES; Homo sapiens): 2.4 µM | CC50 (NCI/ADR-RES; Homo sapiens, read-out: LC50): 7.8 µM | TGI (NCI/ADR-RES; ovarian cancer): 3.2 µM | GI50 (M14; Homo sapiens, M14): 1.7 µM | IC50 (M14; Homo sapiens, M14): 3 µM | CC50 (M14; Homo sapiens, M14, read-out: LC50): 8.3 µM | TGI (M14; M14, melanoma): 3.8 µM | TGI (HOP-62; HOP-62, non-small cell lung cancer): 3.7 µM | GI50 (HOP-62; Homo sapiens, HOP-62): 1.7 µM | IC50 (HOP-62; Homo sapiens, HOP-62): 3.2 µM | CC50 (HOP-62; Homo sapiens, HOP-62, read-out: LC50): 8.3 µM | GI50 (SF-295; Homo sapiens, SF-295): 2.2 µM | IC50 (SF-295; Homo sapiens, SF-295): 3.7 µM | CC50 (SF-295; Homo sapiens, SF-295, read-out: LC50): 28.8 µM | TGI (SF-295; SF-295, CNS cancer): 7.1 µM | GI50 (MALME-3M; Homo sapiens, Malme-3M): 3 µM | IC50 (MALME-3M; Homo sapiens, Malme-3M): 6.6 µM | CC50 (MALME-3M; Homo sapiens, Malme-3M, read-out: LC50): 35.5 µM | TGI (MALME-3M; MALME-3M, melanoma): 9.3 µM | GI50 (EKVX; Homo sapiens): 2 µM | IC50 (EKVX; Homo sapiens): 3.8 µM | CC50 (EKVX; Homo sapiens, read-out: LC50): 27.5 µM | TGI (EKVX; non-small cell lung cancer): 4.9 µM | GI50 (NCI-H226; Homo sapiens, NCI-H226): 1.4 µM | IC50 (NCI-H226; Homo sapiens, NCI-H226): 3.5 µM | CC50 (NCI-H226; Homo sapiens, NCI-H226, read-out: LC50): > 100 µM | TGI (NCI-H226; NCI-H226, non-small cell lung cancer): 4.2 µM | TGI (BT-549; BT-549, breast cancer): 9.8 µM | GI50 (BT-549; Homo sapiens, BT-549): 3 µM | IC50 (BT-549; Homo sapiens, BT-549): 7.8 µM | CC50 (BT-549; Homo sapiens, BT-549, read-out: LC50): 36.3 µM | GI50 (MDA-MB-231/ATCC; Homo sapiens, MDA-MB-231): 1.9 µM | IC50 (MDA-MB-231/ATCC; Homo sapiens, MDA-MB-231): 3.9 µM | CC50 (MDA-MB-231/ATCC; Homo sapiens, MDA-MB-231, read-out: LC50): 18.2 µM | TGI (MDA-MB-231/ATCC; MDA-MB-231/ATCC, breast cancer): 4.7 µM | GI50 (OVCAR-4; Homo sapiens, OVCAR-4): 2.4 µM | IC50 (OVCAR-4; Homo sapiens, OVCAR-4): 5.2 µM | CC50 (OVCAR-4; Homo sapiens, OVCAR-4, read-out: LC50): 75.9 µM | TGI (OVCAR-4; OVCAR-4, ovarian cancer): 8.3 µM | GI50 (NCI-H23; Homo sapiens, NCI-H23): 1.6 µM | IC50 (NCI-H23; Homo sapiens, NCI-H23): 3.2 µM | CC50 (NCI-H23; Homo sapiens, NCI-H23, read-out: LC50): 8.9 µM | TGI (NCI-H23; NCI-H23, non-small cell lung cancer): 3.8 µM | GI50 (OVCAR-3; Homo sapiens, OVCAR-3): 2.3 µM | IC50 (OVCAR-3; Homo sapiens, OVCAR-3): 4.3 µM | CC50 (OVCAR-3; Homo sapiens, OVCAR-3, read-out: LC50): > 100 µM | TGI (OVCAR-3; OVCAR-3, ovarian cancer): 6.6 µM | GI50 (CCRF-CEM; Homo sapiens): 2.5 µM | IC50 (CCRF-CEM; Homo sapiens): 4 µM | CC50 (CCRF-CEM; Homo sapiens, read-out: LC50): > 100 µM | TGI (CCRF-CEM; leukemia): 17.4 µM | inhibition at 10 µM (Fibro cell line; read-out: %inhibition at 10 μM): 49.4% | inhibition at 100 µM (Fibro cell line; read-out: %inhibition at 100 μM): 70.5% | GI50 (K-562; Homo sapiens, K562): 2.6 µM | IC50 (K-562; Homo sapiens, K562): 3 µM | CC50 (K-562; Homo sapiens, K562, read-out: LC50): > 100 µM | TGI (K-562; K-562, leukemia): 100 µM | GI50 (SN12C; Homo sapiens): 1.9 µM | IC50 (SN12C; Homo sapiens): 3.5 µM | CC50 (SN12C; Homo sapiens, read-out: LC50): > 100 µM | TGI (SN12C; renal cancer): 5.4 µM | GI50 (SK-MEL-28; Homo sapiens, SK-MEL-28): 2.1 µM | IC50 (SK-MEL-28; Homo sapiens, SK-MEL-28): 4 µM | CC50 (SK-MEL-28; Homo sapiens, SK-MEL-28, read-out: LC50): 23.4 µM | TGI (SK-MEL-28; SK-MEL-28, melanoma): 6.2 µM | GI50 (ACHN; Homo sapiens): 1.1 µM | IC50 (ACHN; Homo sapiens): 2.1 µM | CC50 (ACHN; Homo sapiens, read-out: LC50): 22.9 µM | TGI (ACHN; renal cancer): 4.4 µM | TGI (HOP-92; HOP-92, non-small cell lung cancer): 8.3 µM | GI50 (HOP-92; Homo sapiens, HOP-92): 2.3 µM | IC50 (HOP-92; Homo sapiens, HOP-92): 9.1 µM | CC50 (HOP-92; Homo sapiens, HOP-92, read-out: LC50): 89.1 µM | GI50 (SF-539; Homo sapiens, SF-539): 2 µM | IC50 (SF-539; Homo sapiens, SF-539): 4.3 µM | CC50 (SF-539; Homo sapiens, SF-539, read-out: LC50): 20 µM | TGI (SF-539; SF-539, CNS cancer): 5.5 µM | GI50 (SNB-19; Homo sapiens, SNB-19): 2.8 µM | IC50 (SNB-19; Homo sapiens, SNB-19): 4.9 µM | CC50 (SNB-19; Homo sapiens, SNB-19, read-out: LC50): > 100 µM | TGI (SNB-19; SNB-19, CNS cancer): 12.3 µM | GI50 (UACC-62; Homo sapiens, UACC-62): 1.7 µM | IC50 (UACC-62; Homo sapiens, UACC-62): 3.1 µM | CC50 (UACC-62; Homo sapiens, UACC-62, read-out: LC50): 6.9 µM | TGI (UACC-62; UACC-62, melanoma): 3.5 µM | TGI (HCT-116; HCT-116, colon cancer): 10.5 µM | GI50 (HCT-116; Homo sapiens, HCT-116): 0.7 µM | IC50 (HCT-116; Homo sapiens, HCT-116): 0.8 µM | CC50 (HCT-116; Homo sapiens, HCT-116, read-out: LC50): 52.5 µM
